Measured values reported in PMC9382226 (Inorganic chemistry, 2022).
Entries after “also recorded” stand apart in the source; their conditions may differ.

Key:
[1] = system: mice; experiment: Ex vivo biodistribution of uranium in mice by ICP-MS; settings: for uranium uptake in bone (tibia) / clearance from blood / uranium in soft organs (lung, liver, kidney, spleen): 4 mg/kg intravenous injection, ICP-MS; for uranium uptake in bone (tibia): 30 min, 2 h and 24 h; for stability of the uranium complex in vivo: biodistribution, label is the ligand of the complex
[2] = format: binding; settings: for k2 (pH 7.4), second-order rate constant for complexation of UO2^2+: TRIS buffer pH 7.4, 25 °C; for k2 (pH 5), second-order rate constant for complexation of UO2^2+: aqueous citrate buffer pH 5, 25 °C
[3] = Ligand protonation constants by semi-batch spectrophotometric titration; format: physicochemical; settings: 25 °C, I = 0.1 M KCl
Method in brief: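 Semi-batch spectrophotometric titration of test ligands (those not titrated potentiometrically) at 25 °C, ionic strength 0.1 M with KCl as supporting electrolyte; protonation constants fitted from the titration data; uncertainty given as standard deviation of the last digit.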

[4] = format: binding; settings: [UO2^2+]tot = 10^−6 M, [L]tot = 10^−5 M, 25 °C, I = 0.1 M KCl
[5] = Ligand protonation constants by potentiometric titration; format: physicochemical; settings: 25 °C, I = 0.1 M KCl
[6] = Initial pH potentiometric experiments with UO2^2+; format: binding; settings: lowest electrode-calibrated pH value of 2.4
[7] = Aqueous solubility of the complexes; format: physicochemical; settings: in words
[8] = Kinetic stability challenge with hydroxyapatite; format: physicochemical; settings: 2000 equiv. HAP, 0.1 M TRIS, 37 °C, arsenazo III indicator

| Structure (SMILES) | uranium uptake in bone (tibia) [1] | clearance from blood [1] | uranium in soft organs (lung, liver, kidney, spleen) [1] | k2 (pH 7.4), second-order rate constant for complexation of UO2^2+ [2] | k2 (pH 5), second-order rate constant for complexation of UO2^2+ [2] | stability of the uranium complex in vivo [1] | pUO2 (pH 7.4) = −log[UO2^2+]free [4] | also measured |
| --- | --- | --- | --- | --- | --- | --- | --- | --- |
| O=C([O-])c1cccc(CNCCNCc2cccc(C(=O)[O-])n2)n1.[O]=[U+2]=[O] [[UO2(dedpa)]] | minimal uptake in the bone | rapidly cleared from the blood | low but detectable values of uranium were found in the lung, liver and kidney |  |  |  |  |  |
| Oc1cccc2ccc(CNCCNCc3ccc4cccc(O)c4n3)nc12 [H2hox] |  |  |  | 3420 ± 340 M^−1 s^−1 | 73 ± 5 M^−1 s^−1 | stable in vivo | 19.80 | pKa1 [3]: 11.0(1); pKa2 [3]: 10.10(8); pKa3 [3]: 8.63(5); pKa4 [3]: 6.1(3) |
| O=C(O)c1cccc(CNC2CCCCC2NCc2cccc(C(=O)O)n2)n1 (stereo not drawn) [H2CHXdedpa] |  |  |  | 1190 ± 150 M^−1 s^−1 | 1320 ± 140 M^−1 s^−1 | stable in vivo | 17.72 | pKa1 [5]: 9.39(2); pKa2 [5]: 6.43(6); pKa3 [5]: 3.15(6); pKa4 [5]: 2.40(8) |
| O=C(O)c1cccc(CNCCNCc2cccc(C(=O)O)n2)n1 [H2dedpa] |  |  |  | 450 ± 40 M^−1 s^−1 | 420 ± 28 M^−1 s^−1 | stable in vivo | 17.46 | free UO2^2+ present [6]: < 5%; pKa1 [5]: 8.95(3); pKa2 [5]: 6.32(6); pKa3 [5]: 3.15(6); pKa4 [5]: 2.28(7) |
| [O-]c1cccc2ccc(CNC3CCCCC3NCc3ccc4cccc([O-])c4n3)nc12.[O]=[U+2]=[O] (stereo not drawn) [[UO2(CHXhox)]] |  |  |  |  |  |  |  | lethality upon injection ([1]; intravenous injection): precipitation in the circulatory system upon injection causing lethality; aqueous solubility [7]: low solubility in water; also recorded: poor aqueous solubility |
| O.O.O.O.O.O.O=[N+]([O-])O.O=[N+]([O-])O.[O]=[U]=[O] [UO2(NO3)2·6H2O] |  |  |  |  |  |  |  | original uranium remaining in solution with HAP ([8]; after 12 h): 10%; uranium remaining in solution with HAP ([8]; by 120 h): undetectable |
| O=C([O-])c1cccc(CNC2CCCCC2NCc2cccc(C(=O)[O-])n2)n1.[O]=[U+2]=[O] (stereo not drawn) [[UO2(CHXdedpa)]] | minimal uptake in the bone | rapidly cleared from the blood | low but detectable values of uranium were found in the lung, liver and kidney |  |  |  |  |  |
| [O-]c1cccc2ccc(CNCCNCc3ccc4cccc([O-])c4n3)nc12.[O]=[U+2]=[O] [[UO2(hox)]] | minimal uptake in the bone | rapidly cleared from the blood | significant accumulation of uranium in the lungs |  |  |  |  |  |
| Oc1cccc2ccc(CNC3CCCCC3NCc3ccc4cccc(O)c4n3)nc12 (stereo not drawn) [H2CHXhox] |  |  |  | 2850 ± 380 M^−1 s^−1 | 140 ± 5 M^−1 s^−1 |  | 19.98 | pKa1 [3]: 10.95(9); pKa2 [3]: 10.18(2); pKa3 [3]: 8.72(7); pKa4 [3]: 5.37(2) |
